Measurements of several laboratories.
Each line is one published result; the experiments were not run side by side.
Target: Homeodomain-interacting protein kinase 4 (HIPK4, Homo sapiens, UniProt Q8NE63)
One construct used (Q8NE63 1-616): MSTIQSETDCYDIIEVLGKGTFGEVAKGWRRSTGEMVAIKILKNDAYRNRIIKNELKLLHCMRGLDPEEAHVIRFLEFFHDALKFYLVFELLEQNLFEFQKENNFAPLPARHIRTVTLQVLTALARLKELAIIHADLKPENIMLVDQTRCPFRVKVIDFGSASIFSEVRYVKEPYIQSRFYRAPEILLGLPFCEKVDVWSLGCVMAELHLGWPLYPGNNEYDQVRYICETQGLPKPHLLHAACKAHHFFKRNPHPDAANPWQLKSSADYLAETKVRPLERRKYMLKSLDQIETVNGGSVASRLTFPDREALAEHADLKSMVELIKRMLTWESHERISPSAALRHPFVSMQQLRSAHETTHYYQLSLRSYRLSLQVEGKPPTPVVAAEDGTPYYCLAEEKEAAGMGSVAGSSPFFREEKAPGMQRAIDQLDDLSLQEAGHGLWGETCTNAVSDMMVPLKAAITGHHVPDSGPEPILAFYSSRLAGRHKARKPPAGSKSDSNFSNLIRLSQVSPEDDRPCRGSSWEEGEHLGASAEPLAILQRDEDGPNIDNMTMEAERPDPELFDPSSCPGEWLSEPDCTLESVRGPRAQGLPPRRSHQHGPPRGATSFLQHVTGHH

For `Cc1c[nH]c2nccc(Oc3c(F)cc(Nc4cc(Cl)nc(N)n4)cc3F)c12`, the remaining binding was 100% (cell-free assay, competition with immobilised ligand; 0.1 µM).
With `CCN1CCN(Cc2ccc(C(=O)Nc3ccc(C)c(Oc4ccc5c(c4)CC(=O)N5)c3)cc2C(F)(F)F)CC1` the remaining binding was 100% (binding, competition with immobilised ligand; 1 µM).
`N[C@@H]1CCN(c2nccc(-c3cnn4ncccc34)n2)C1` gave a remaining binding of 98% (binding; 1 µM).
For `O=c1nc(-c2ccccn2)sc2ccccc12`, the remaining binding was 85% (binding, competition with immobilised ligand; 1 µM).
`C[C@@H]1CCN(c2nccc(-c3cnn4ncccc34)n2)C1` has a remaining binding of 92% (binding; 1 µM).
The remaining binding of `O=C(NCC1CCOCC1)c1n[nH]cc1NC(=O)c1c(F)cccc1F` is reported as 78% (binding, competition with immobilised ligand; 1 µM).
The remaining binding of `Nc1ncc2c(n1)-c1c([nH]c3ccc(C#CC4CC4)cc13)CCCC2` is reported as 95% (binding, competition with immobilised ligand; 1 µM).
For `O=C(NCCCN1CCOCC1)c1ccc(Nc2nccc(-c3cc4ccccc4s3)n2)cc1`, the remaining binding was 5.8% (binding, competition with immobilised ligand; 1 µM).
The remaining binding of `Cn1cc(Cl)c2c(Oc3c(F)cc(Nc4cc(Cl)nc(N)n4)cc3F)ccnc21` is reported as 100% (cell-free assay, competition with immobilised ligand; 0.1 µM).
With `COc1cnc(Nc2cccc(S(N)(=O)=O)c2)nc1N1CCN(c2ccccc2)CC1` the remaining binding was 99% (binding, competition with immobilised ligand; 1 µM).
The remaining binding of `Cc1cc(C)c(-n2ccn3nc(-c4cccnc4)cc23)cc1NC(=O)c1cc(C#N)cc(S(F)(F)(F)(F)F)c1` is reported as 95.6% (cell-free assay, competition with immobilised ligand; 0.1 µM).
For `CN(C)c1nccc(-c2cnn3ncccc23)n1`, the remaining binding was 75% (binding; 1 µM).
`O=C(c1ccc(Nc2nccc(-c3cc4ccccc4s3)n2)cc1)N1CCC(N2CCCC2)CC1` has a remaining binding of 4.1% (binding, competition with immobilised ligand; 1 µM).
The remaining binding of `COc1ncc2cc3ccccc3nc2c1C#N` is reported as 100% (cell-free assay, competition with immobilised ligand; 5 µM).
The remaining binding of `CNC(=O)[C@@H]1CC[C@@H](n2c(-c3ccc4cnccc4c3)nc3ccc(C(=O)NCc4cccc(C(N)=O)c4)cc32)C1` is reported as 100% (binding, competition with immobilised ligand; 1 µM).
For `COc1ccc2c(c1)O[C@@H](c1ccc(OC)c(OC)c1)C[C@H]2NC(=O)C1(c2ccc3c(c2)OC(F)(F)O3)CC1`, the remaining binding was 51% (cell-free assay, competition with immobilised ligand; 1 µM).
For `c1cnn2ncc(-c3ccnc(N4CCC45COC5)n3)c2c1`, the remaining binding was 87% (binding; 1 µM).
For `CN(C)CC#Cc1ccc(OCCCc2sc(N3CCc4cccc(C(=O)Nc5nc6ccccc6s5)c4C3)nc2C(=O)O)c(F)c1`, the remaining binding was 100% (cell-free assay, competition with immobilised ligand; 1 µM).
`CN(CCCC(F)(F)F)c1nccc(-c2cnn3ncccc23)n1` gave a remaining binding of 95% (binding; 1 µM).
`O=C(c1ccc(Nc2ncc(Cl)c(-c3ccc(Cl)s3)n2)cc1)N1CCC(N2CCCC2)CC1` has a remaining binding of 3.6% (binding, competition with immobilised ligand; 1 µM).
For `CN(c1nccc(-c2cnn3ncccc23)n1)C1CC1`, the remaining binding was 99% (binding; 1 µM).
For `O=C(O)[C@H]1[C@H](Cn2nnc3ccccc3c2=O)CC[C@@H]1C(=O)c1ccc(OCCC2CCOCC2)cc1`, the remaining binding was 100% (cell-free assay, competition with immobilised ligand; 1 µM).
